In the library only some 12% were active in any assay of this set; here they are far more common.
Dynein transport: blocks dynein driven cargo transport along microtubules; 3617.4 mouse cells, GR-EGFP nuclear translocation imaging; test concentration mostly 20 µM; stimulated with dexamethasone, 1 µM; stronger effect = lower value; z-score, hits read low; 220,000 tested, 0.47% active; AID 1381;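 active = plate z-score of nuclear minus cytoplasmic receptor signal below a set negative limit, without overly bright fluorescence or cell loss, cut at about -3.5 in these data, passing the limit was not always enough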;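 also: z-score of nuclear minus cytoplasmic ring GR-EGFP intensity difference per well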
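Buffer or medium: tet-free, stripped-serum medium; reagent: dexamethasone at 1.0 µM final, 30 min; incubation: 48 h induction, 1 h compound, 30 min dex at 37 °C; measured by: formaldehyde fixation, Hoechst nuclear stain, 10x automated fluorescence imaging; read-out: nuclear-to-cytoplasmic GR-EGFP distribution per well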
Autophagy mod: modulators of autophagy; MEF GFP-LC3 puncta imaging; test concentration mostly 10 µM; calls only at 10 µM (by protocol); 190,000 tested, 0.98% active; AID 463193;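 active = percentage of spot-positive cells more than 3 SD above its plate mean, without a fluorescence outlier flag or 80% toxicity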
L major viab: Leishmania major promastigote growth inhibition. Leishmania major promastigotes, resazurin fluorescence viability. inhibition, % at 10 µM. 200,000 tested, 9% active; in the data active = inhibition above about 50%;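 also: promastigotes grown with compound for 44 hours at 28 °C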
CHOP inhibitor: CHOP inhibition in unfolded protein response; CHO-K1 CHOP-promoter luciferase, tunicamycin-induced, 15-18 h; inhibition, % at 10 µM; AID 2732; 220,000 tested, 3.8% active;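 active = compounds that reduced the stress-induced luciferase reporter signal by more than about 70% of percent inhibition, limit read from the data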
b-catenin transl: alters nuclear translocation of beta-catenin in HeLa cells | nuclear translocation activity, % at 5 µM | AID 1665 | 190,000 tested, 0.3% active | immunofluorescence imaging;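 active = nuclear translocation activity above 50% at 5 µM, with a well cell count of 50 or more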;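 also: per-cell ratio of nuclear to cytoplasmic median beta-catenin stain intensity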
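System: HeLa cells, endogenous beta-catenin; compound dosing: 5 µM primary single dose, 0.1% DMSO, 0.02–20 µM confirmation series; incubation: 24 h compound exposure at 37°C, 5% CO2; signal: beta-catenin immunofluorescence imaging with DAPI; evaluation: % activation, nuclear-to-cytoplasmic median beta-catenin signal ratio per cell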
MT stabilizer: microtubule stabilization, imaging screen | AID 2205 | HeLa tubulin immunostaining HCS, 24 h; share of cells brighter than vehicle mean+2SD | % tubulin-high responders, % at 10 µM | 200,000 tested, 0.83% active;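 active = plate Z-score above 3 for both tubulin-high and condensed-nucleus cell shares, with cell loss under 80%, at 10 µM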;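 also: anti alpha tubulin signal scored within the nucleus-defined area of each cell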
CHOP inh conf: confirmation of CHOP induction inhibitors; shares compounds with CHOP inhibitor; CHO-CHOP promoter luciferase reporter, tunicamycin-induced, luminescence; inhibition, % at 10 µM; 2,100 tested, 45% active;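 active = mean of three repeat readings of reporter signal inhibition above a set limit, cut at about 70% in these data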
Each line names hits and unclear results; the compound was inactive in the other large screens (follow-up assays come after a bar, where shown); ! = not confirmed by another sample.

O=C(/C=C/c1ccccc1)NC(NC(=S)Nc1cccc(Cl)c1)C(Cl)(Cl)Cl (stereo unspecified)	CHOP inhibitor 110.6 | CHOP inh conf inactive
O=C(/C=C/c1cccc(Cl)c1)c1nc2ccccc2[nH]1	L major viab 100.3, CHOP inhibitor 102.4 | CHOP inh conf inactive
O=C(NCC1CCCO1)c1ccc2c(=O)n(Cc3cccc(Br)c3)c(=S)[nH]c2c1 (stereo unspecified)	CHOP inhibitor 107 | CHOP inh conf inactive
O=C(N/N=C\c1ccc(Cl)cc1)c1sccc1-n1cccc1	none (no result: b-catenin transl)
Cc1ccc(CNC(=O)CSCc2ccc(F)cc2)cc1	none
CCCOC(=O)CSc1nnc(-c2ccc(Cl)cc2Cl)o1	CHOP inhibitor 97.6 | CHOP inh conf inactive
COC(=O)c1ccc(OS(=O)(=O)N(C)C)cc1	none
O=C(COC(=O)c1n[nH]c(=O)c2ccccc12)c1ccc(Br)cc1	CHOP inhibitor 104 | CHOP inh conf inactive
O=C(CSc1nc2ccsc2c(=O)n1CC1CCC(C(=O)O)CC1)c1ccc(Cl)cc1 (stereo unspecified)	CHOP inhibitor 102 | CHOP inh conf inactive
COc1ccc(-c2cc(C(=O)OCC(=O)N(C)C3CCS(=O)(=O)C3)c3ccccc3n2)cc1OC (stereo unspecified)	none
COc1cccc(CNC(=O)CNC(=S)N(Cc2ccccc2)Cc2ccccc2F)c1	none
COC(=O)N/N=C(\C)c1ccc(OC(F)F)cc1	none
CCOc1ccc(C2=C(C=C(C#N)C#N)C(c3ccccc3)c3ccccc3O2)cc1 (stereo unspecified)	none
COc1cc(/C=N/N(C)c2ccccc2)cc(Cl)c1O	CHOP inhibitor 97 | CHOP inh conf inactive
NNC(=O)c1cc(-c2ccc(N)cc2)nc2ccc(Br)cc12	none (no result: Autophagy mod, L major viab, MT stabilizer)
Cc1ccc(COc2ccsc2C(=O)NNC(N)=S)cc1	none
O=Cc1ccc(O)c(O)c1	none (no result: b-catenin transl)
Cc1cc(C)nc(NS(=O)(=O)c2ccc(NC(=O)c3ccc4c(c3)OCCO4)cc2)n1	none
Cc1cc(C)nc(/N=C2\NC(=O)CC(C(=O)O)N2c2ccc(C)c(C)c2)n1 (stereo unspecified)	none
O=C(O)CC1(CC(=O)Nc2ccc3sccc3c2)CCCCC1	none (no result: Autophagy mod, L major viab, MT stabilizer)
CN1/C(=C\C(=O)COC(=O)CN2C(=O)C3CC=CCC3C2=O)C(C)(C)c2ccccc21 (stereo unspecified)	none
CCOc1ccc(/C=C/C(O)=C2/C(=O)NC3(C)CC2c2ccccc2O3)cc1OC (stereo unspecified)	Autophagy mod active, CHOP inhibitor 96 (no result: b-catenin transl) | CHOP inh conf inactive
Cc1ccc(C(=O)N/C(=C\c2ccc(Br)cc2)c2nc(=S)[nH][nH]2)cc1	CHOP inhibitor 108 (no result: b-catenin transl) | CHOP inh conf 122
O=c1c2ccccc2c(C=Nc2cccc(O)c2)c(O)n1-c1ccc2c(c1)OCO2	CHOP inhibitor 107.3 | CHOP inh conf inactive
Cc1ccc(NC2=C/C(=N\S(=O)(=O)c3cccs3)c3ccccc3C2=O)c(C)c1	L major viab 101 (no result: CHOP inhibitor) | CHOP inh conf 119
Nc1c(C(=O)O)sc2nc3c(cc12)CCCC3	none (no result: Autophagy mod, L major viab, MT stabilizer)
Cc1ccc2cc(CN(Cc3nnnn3C3CCCC3)C3CCCCC3)c(=O)[nH]c2c1C	none
COc1ccc(N2CCN(c3cc(C)c4ccc(O)cc4n3)CC2)cc1	none
CC1=CC(C)(C)N(C(=O)c2ccc(F)cc2)c2cc3c(cc21)OCO3	CHOP inhibitor 98.0 (no result: b-catenin transl) | CHOP inh conf 71.1
COc1ccccc1NC(=O)c1c(N=Cc2ccccc2O)cnn1C	CHOP inhibitor 101 | CHOP inh conf inactive
CC(C)=CCc1c(O)ccc(C(=O)Cc2ccccc2)c1O	CHOP inhibitor 106.3 | CHOP inh conf inactive
COc1ccc(/C=C/C(=O)NC(=S)NCc2ccccc2)cc1OC	none (no result: Autophagy mod, L major viab, MT stabilizer)
O=C(Nc1ccccc1Br)C1CCN(C(=O)Cc2ccccc2)CC1	none (no result: b-catenin transl)
CC1=CC=CN2C1=NC(=O)CC2(C)C(=O)N(CC(=O)NC1CCCC1)c1cc(C)cc(C)c1 (stereo unspecified)	none
CC(=O)OCC(=O)Nc1c(C)cc(C)cc1C	none
O=C(O)CC(NC(=O)c1cccc([N+](=O)[O-])c1)c1ccc2c(c1)OCO2 (stereo unspecified)	none
CCCCn1c(/N=C/c2c[nH]c3ccccc23)nc2ccccc21	CHOP inhibitor 111 | CHOP inh conf 117
Cc1ccccc1C(=O)Nc1ccc(C(=O)NNC(=O)CCCOc2ccc(Cl)cc2Cl)cc1	CHOP inhibitor 113 | CHOP inh conf inactive
O=C1C(=O)c2ccc(-c3ccccc3)cc2-c2ccccc21	Autophagy mod active, L major viab 100, CHOP inhibitor 109 | CHOP inh conf 140
CC1CCN(S(=O)(=O)c2ccc(S(=O)(=O)N3CCN4CCCC4C3)cc2)CC1 (stereo unspecified)	none (no result: Dynein transport, Autophagy mod, L major viab, CHOP inhibitor, MT stabilizer)
CN(C)/C=C(\C#N)C(=O)N/N=C(\CC(=O)C(F)(F)F)c1ccco1	none
O=C1C(Nc2ccc(O)cc2)=C/C(=N/S(=O)(=O)c2cccs2)c2ccccc21	Autophagy mod active, L major viab 100, CHOP inhibitor 108 | CHOP inh conf 110
CC(C)c1ccc2c(c1)C1(NN=C(c3ccccc3)S1)C(=O)N2 (stereo unspecified)	Autophagy mod active, L major viab 99, CHOP inhibitor 105 | CHOP inh conf 106
COc1ccccc1NCC(=O)N/N=C(\C)c1ccc(Br)s1	CHOP inhibitor 98.2 | CHOP inh conf inactive
CCc1ccc(C(=O)/C=C/c2ccc([N+](=O)[O-])o2)cc1	Autophagy mod active, L major viab 100, CHOP inhibitor 106 (no result: b-catenin transl) | CHOP inh conf 140
Cn1c2ccccc2c(=O)c2c(=O)n(C3CCCCC3)c(-c3cccs3)nc21	CHOP inhibitor 97 | CHOP inh conf inactive
COc1cc(OC)c(OC)cc1/C=N/Nc1nc2ccccc2[nH]1	none (no result: Autophagy mod, L major viab, MT stabilizer)
C=CCn1c(SCC(=O)NC(=O)c2cccc([N+](=O)[O-])c2)nnc1-c1ccccc1F	none
Cn1c(C(C#N)C2=C(Cl)C(=O)N(c3ccccc3)C2=O)nc2ccccc21 (stereo unspecified)	none
O=C(Nc1ccnc(=O)[nH]1)c1sc2ccccc2c1Cl	none (no result: Autophagy mod, L major viab, MT stabilizer)
Cc1[nH]c2ccccc2c1/C=C/C(=O)c1ccncc1	none (no result: Autophagy mod, L major viab, MT stabilizer)
COC(=O)/C(=C1/Oc2cc(C)oc(=O)c2S1)C(F)(F)F	Autophagy mod active, CHOP inhibitor 111 | CHOP inh conf 112
CCOc1ccc(CN2CCN(Cc3cccn3-c3nccs3)CC2CCO)cc1 (stereo unspecified)	none (no result: Autophagy mod, L major viab, MT stabilizer)
CS(=O)(=O)N(CC(=O)N1CCN(c2ccccc2F)CC1)C1CCCCC1	none (no result: b-catenin transl)
C=CCc1ccc(OCC(O)CO)c(OC)c1 (stereo unspecified)	none
COc1cc(C(=O)Nc2cccc(-c3nc4cc(C)ccc4o3)c2C)cc(OC)c1OC	CHOP inhibitor 108 | CHOP inh conf inactive
CCNC(=S)N1CCC(C(N)=O)CC1	none (no result: Autophagy mod, L major viab, MT stabilizer)
c1ccc(Nc2ccc3c4c(cccc24)CC3)cc1	CHOP inhibitor 100 | CHOP inh conf inactive
CC(=O)c1ccc(NS(=O)(=O)c2ccc(C(C)(C)C)cc2)cc1	none
